Consider one compound from ChEMBL document CHEMBL1130069, “Structure-activity relationships of N-hydroxyurea 5-lipoxygenase inhibitors” (J Med Chem, 1997).

For series [1], the target named is T1, Polyunsaturated fatty acid 5-lipoxygenase (Rattus norvegicus) (UniProt P12527).
T1 sequence (whole entry): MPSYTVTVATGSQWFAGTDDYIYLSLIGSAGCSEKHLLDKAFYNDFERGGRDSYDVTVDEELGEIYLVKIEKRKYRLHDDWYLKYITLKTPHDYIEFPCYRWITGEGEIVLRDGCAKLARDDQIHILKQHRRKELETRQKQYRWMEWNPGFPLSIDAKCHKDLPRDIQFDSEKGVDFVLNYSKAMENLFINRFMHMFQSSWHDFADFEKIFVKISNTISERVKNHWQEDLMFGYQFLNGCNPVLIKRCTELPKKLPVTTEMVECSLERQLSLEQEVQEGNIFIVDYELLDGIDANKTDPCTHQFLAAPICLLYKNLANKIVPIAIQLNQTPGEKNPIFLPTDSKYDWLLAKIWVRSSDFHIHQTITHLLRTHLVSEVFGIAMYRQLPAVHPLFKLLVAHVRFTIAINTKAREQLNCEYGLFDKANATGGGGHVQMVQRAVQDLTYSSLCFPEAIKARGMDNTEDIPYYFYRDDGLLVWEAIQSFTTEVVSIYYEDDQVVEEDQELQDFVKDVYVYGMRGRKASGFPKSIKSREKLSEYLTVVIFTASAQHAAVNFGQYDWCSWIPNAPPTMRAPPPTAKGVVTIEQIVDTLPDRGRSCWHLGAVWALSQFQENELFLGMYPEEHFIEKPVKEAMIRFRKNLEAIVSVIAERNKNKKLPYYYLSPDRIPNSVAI
Kind of series: Percent inhibition of LTE4 formation in rats from peritoneal fluids at a dose of 200 micro mol/Kg. The class given is functional. The essentials: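 Rat peritoneal anaphylaxis model measuring leukotriene formation. Inhibitor given orally as a 1 h pretreatment. […] ED50 (mg/kg) was estimated by linear regression and is the mean of separate dose–response determinations (n).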

Series [2] is described as follows: t1/2 in monkey after PO dose (7 umol/kg). The note with it: simiiformes, in vivo. The class given is ADME, organism-based. The essentials:
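Compound was suspended in 0.2% HPMC and dosed orally to cynomolgus monkeys at the indicated µmol/kg. Estimated oral plasma half-life (h) was derived from plasma levels; means from at least three animals.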

Structures are written as SMILES.

What is called inhibition is the change of the read-out against control, counted positive when it falls. Usually half-life stands for how long it takes for the measured level to halve. `NC(=O)N(O)CC#Cc1ccc(Oc2ccc(F)cc2)o1` registered an inhibition in series [1] of 70%. The half-life in series [2] was 1.5 h.
